Screen size: about 85,000 compounds; about 940 (1.1%) were called active.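 Rule for the calls: active = viability at or below 50% in the single dose screen; inactive = viability above 50%.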 What follows is part of a selection rich in actives, with near analogues and random picks from the rest.

The assay is described as follows: antiproliferative effect on LL 47 fibroblasts – human, LL 47 cells, CellTiter-Glo luminescence, primary screen (AID 719).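 Note: compound exposure lasted 72 h before the ATP readout; 100% = median luminescence of untreated cell-only wells.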 Particulars: LL 47 human lung fibroblast viability, ATP luminescence; at 10 µM; stronger effect = lower value. The gist of the method:
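material = human LL 47 lung fibroblast cells | dosing = compounds added from tenfold dosing solution, 0.1% DMSO final | timing = overnight cell rest, 72 h compound treatment at 37 °C | measured by = CellTiter-Glo luminescence measuring cellular ATP | evaluation = % viability versus median cells-only luminescence | control set = cell-only wells, no compound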
In the case of `CC1=CC(C)(C)Nc2ccc(OC(=O)C(Cc3ccccc3)N3C(=O)C4CCCCC4C3=O)cc21` (stereo unspecified), the viability was 94.3% (inactive).

For `CCOC(=O)c1c(NC(=O)CCl)sc(C(=O)N(CC)CC)c1C`, the viability was 28% (active).

With `Cc1cc(Br)ccc1NC(=O)C1CCCO1` (stereo unspecified), the viability is 91.1% (inactive).

With `O=C(Nc1cccc(NC(=O)c2ccco2)c1)c1cnccn1`, the viability is 103% (inactive).

`CC(C)N1C(=S)SC(C)(C)C1n1oc(=O)n(-c2ccc(Cl)c(Cl)c2)c1=O` (stereo unspecified): the viability is 87.5% (inactive).

Consider `Oc1c(CN2CCN(c3ccc(F)cc3)CC2)cc(Cl)c2cccnc12`, for which the viability was 22.4% (active).

For the compound `COc1ccccc1N1CCN(C(=O)CN(Cc2ccc(Cl)cc2)S(C)(=O)=O)CC1`, the viability was 98.3% (inactive).

Take `COC(=O)CSc1nc2c(c(C3CC=CCC3)c1C#N)CCC2` (stereo unspecified): the viability is 101% (inactive).

As for `CCOc1ccc(Cn2nnc(C(=O)NCc3ccccc3)c2N)cc1`, the viability is 84.8% (inactive).

In the case of `CC(=O)Oc1cc2c(C(=O)NCCN3CCOCC3)c(C)oc2c2ccccc12`, the viability is 8.08% (active).

For the compound `COC(=O)COc1ccc(S(=O)(=O)Nc2ccc(NC(C)=O)cc2)cc1`, the viability is 104% (inactive).

Regarding `Cn1c(C(=O)NCCN2CCc3ccccc3C2)cc2c(=O)[nH]c3ccccc3c21`, the viability is 93.3% (inactive).

With `CC1CCN(C(=O)c2cc3nc(C4CC4)cc(C(F)(F)F)n3n2)CC1`, the viability was 96.3% (inactive).

Turning to `Fc1ccc(-n2c(Cc3ccccc3)nnc2SCc2nc(-c3ccc(Cl)cc3)no2)cc1`, the viability is 111% (inactive).

Take `O=C(c1cc2sccc2n1Cc1ccc(F)cc1)N1CCc2ccccc21`: the viability is 95.6% (inactive).

On to `CC(=O)c1sc(NC(=O)c2ccc(C)cc2)nc1C`, for which the viability was 105% (inactive).

Consider `CCOc1ccc(Nc2oc(Cc3ccccc3)nc2C#N)cc1`, for which the viability was 99.8% (inactive).

In the case of `COc1cccc2sc(Nc3nc(C)c(C(C)=O)s3)nc12`, the viability is 26.9% (active).

For the compound `CN(C)S(=O)(=O)c1ccc(N2CCCC2)c(C(=O)NCc2ccccc2)c1`, the viability was 98.3% (inactive).

In the case of `CCOc1cc(N2CCOCC2)c(OCC)cc1NC(=O)COc1cccc2cccnc12`, the viability is 31% (active).

On to `CC1=C/C(=N\OS(=O)(=O)c2ccccc2)C=CC1=O`, for which the viability was 1.44% (active).

In the case of `COc1ccc(CC(=O)Nc2ccc(-c3nnc(-c4ccccc4)o3)cc2)cc1`, the viability was 105% (inactive).

Take `Cc1cccc2nc(CSc3nc4[nH]ncc4c(=O)n3-c3cccc(Cl)c3)cc(=O)n12`: the viability was 68.1% (inactive).

With `CCCc1[nH]nc2c1C(c1ccc(OC)c(Cn3nc(C)c(Br)c3C)c1)C(C#N)=C(N)O2` (stereo unspecified), the viability was 95.9% (inactive).

With `O=C(Cn1c(=O)sc2ccccc21)Nc1nc2c(s1)CCCC2`, the viability was 100% (inactive).

Take `COc1ccccc1-c1nc(C#N)c(N2CCC(C(N)=O)CC2)o1`: the viability was 89.3% (inactive).

Take `Cc1ccccc1N1CCN(CCCOc2ccc3c(C)cc(=O)oc3c2)CC1`: the viability was 94% (inactive).

In the case of `Cc1cc(NC(=O)CSc2nc(C(C)C)nc3sc4c(c23)CCC(C)C4)no1` (stereo unspecified), the viability is 10.9% (active).

For the compound `Cc1ccc(S(=O)(=O)NCCN2CCOCC2)cc1C`, the viability is 108% (inactive).

`O=C(NCCN1CCOCC1)c1c(F)c(F)c(F)c(F)c1F`: the viability is 97.6% (inactive).

For the compound `CCOC(=O)c1sc(C)c2c1NC(C)(c1cccc3ccccc13)NC2=O` (stereo unspecified), the viability was 78.7% (inactive).

With `CCCc1nc(NCc2ccc3c(c2)OCO3)c2nnn(Cc3ccccc3Cl)c2n1`, the viability was 23.2% (active).

As for `Cc1ccc(-c2noc(CSc3nnc(-c4ccncc4)n3-c3ccc(F)cc3)n2)cc1`, the viability is 80.8% (inactive).

In the case of `CCCCC(C(=O)OCC(=O)c1ccc(OC)cc1)N1C(=O)c2ccccc2C1=O` (stereo unspecified), the viability is 93.2% (inactive).

For `COc1ccc(-c2cc(C(F)(F)F)nc(S(C)(=O)=O)n2)cc1OC`, the viability is 2.93% (active).

Take `CCN(CC)C(=O)CSc1nnc(-c2cccc(OC)c2)o1`: the viability is 101% (inactive).

Take `c1ccc(-c2nc(NCc3ccco3)c3ccccc3n2)cc1`: the viability was 95.9% (inactive).

Turning to `C=CCn1c(SCC(=O)/C(C#N)=C(\C)N)nc2sc(C)c(C)c2c1=O`, the viability is 34.3% (active).

For `Cc1cc(C)c2c(n1)nn1c(N3CCOCC3)cc(C)nc21`, the viability is 82.4% (inactive).

For `Cc1nn(Cc2ccccc2)c2c1C(c1ccccc1)C(C#N)=C(N)O2` (stereo unspecified), the viability was 98.6% (inactive).

Regarding `CN(C)c1ccnc2sc3c(=O)n(-c4ccc(Cl)cc4)cnc3c12`, the viability was 102% (inactive).

On to `CC(C)(C)C1CCc2c(sc3nc(SCC(N)=O)nc(N)c23)C1` (stereo unspecified), for which the viability was 99% (inactive).

As for `Cc1ccc(NC(=S)NC(NC(=O)Cc2cccc3ccccc23)C(Cl)(Cl)Cl)cc1` (stereo unspecified), the viability was 49.6% (active).

As for `CC[C@]1(O)CC2CN(CCc3c([nH]c4ccccc34)[C@@](C(=O)OC)(c3cc4c(cc3OC)N(C=O)[C@H]3[C@@](O)(C(=O)OC)[C@H](OC(C)=O)[C@]5(CC)C=CCN6CC[C@]43[C@@H]65)C2)C1` (stereo partly specified), the viability is 44.6% (active).

Consider `CCCn1nnc2sc3c(c2c1=O)CCC(C)C3` (stereo unspecified), for which the viability is 88.2% (inactive).

For `Cn1c(NC(=O)c2ccc3c(c2)OCO3)cc(=O)n(C)c1=O`, the viability was 97% (inactive).

On to `CCCc1nc2sc3c(c2c(=O)n1NC(=O)CCCl)CCCC3`, for which the viability is 80.4% (inactive).

For `Cc1nc2ccc(C(=O)O)cc2[nH]1`, the viability was 104% (inactive).

As to `Cc1ccc(-n2c(SCC(=O)NCc3ccc4c(c3)OCO4)nnc2-c2cccnc2)c(C)c1`, the viability is 95.8% (inactive).

With `CCOC(=O)c1ccc2c(c1)nc(C)n2CC`, the viability is 103% (inactive).

As for `CCN1CCc2c(C#N)c(NCc3ccccc3)nc(NCCO)c2C1`, the viability was 86.2% (inactive).

`CC1(C)NC(=O)N(CCCCSc2ccc(Cl)cc2)C1=O`: the viability was 95% (inactive).

For the compound `CC(C)CNC(=O)CC(c1ccccc1)c1c(O)ccc2ccccc12` (stereo unspecified), the viability was 94.7% (inactive).

`O=C(NCCCn1ccnc1)Nc1ccc(Cl)cc1Cl`: the viability was 102% (inactive).

With `CC1(C)CCc2nc(SCc3ccccc3)c(C#N)cc2C1`, the viability was 95.3% (inactive).

Take `CN1CCN(CC(=O)Nc2sc3c(c2C#N)CCC(C(C)(C)C)C3)CC1` (stereo unspecified): the viability is 2.62% (active).

Take `CNc1nc(SC)nc(N(C#N)CC(=O)OC)n1`: the viability is 107% (inactive).

For the compound `CCCc1[nH]nc2c1C(c1ccc(Br)s1)C(C#N)=C(N)O2` (stereo unspecified), the viability is 33.5% (active).

With `Cc1ccc(-n2c(SCC(=O)Nc3ccc4c(c3)OCO4)nnc2-c2ccoc2C)cc1`, the viability is 99% (inactive).

`COc1ccc(NC(=O)CCN2CCCC2)c(OC)c1`: the viability was 104% (inactive).

Turning to `CCn1nnnc1SCC(=O)c1ccc(C)cc1C`, the viability is 99.4% (inactive).

On to `CC1(C)CC(=O)C=C(N2CCCC2)C1`, for which the viability was 112% (inactive).

For `Cc1cc(C)n(-c2nnc(C)n2NC(=O)c2cccc(Cl)c2)n1`, the viability is 94.7% (inactive).

As for `O=C(CSc1nc2cccnc2n1Cc1ccccc1)N1CCc2ccccc21`, the viability is 104% (inactive).

With `COc1ccc(C)c(Cn2c(-c3nonc3N)nc3ccccc32)c1`, the viability is 42.2% (active).

Consider `CC(=O)NC1=NN(C(C)=O)C(C)(c2ccc(Cl)s2)S1` (stereo unspecified), for which the viability is 67.1% (inactive).

As for `CCOc1ccc2c(c1)C(c1ccc(C)cc1)=NNC(c1ccc(C)cc1)=N2`, the viability is 75.9% (inactive).

With `Cc1nc(Nc2ccc3c(c2)OCCO3)c2nnn(Cc3ccccc3Cl)c2n1`, the viability is 98.4% (inactive).

As to `O=C(c1ccccc1Oc1ccccc1)N1CCN(c2ccc(F)cc2)CC1`, the viability was 99.7% (inactive).

Regarding `CCC(c1nnnn1C(C)(C)C)N(Cc1cc2cccc(C)c2n2nnnc12)C1CCCC1` (stereo unspecified), the viability is 95.7% (inactive).

On to `CCCCCCc1cc2cc(-c3nnc(-c4cccc(OC)c4)o3)c(=O)oc2cc1O`, for which the viability is 64.8% (inactive).

For `CC(C)Cc1nc(N2CCOCC2)c(C#N)c2c1CCC2`, the viability was 90.7% (inactive).

As to `Nc1nonc1-c1nc2ccccc2n1Cc1ccc(F)cc1`, the viability is 52.3% (inactive).

With `CC(C)(C)NC(=O)Cn1c(SCC(=O)Nc2nccs2)nc2ccccc21`, the viability is 93.8% (inactive).

In the case of `CC(=O)Nc1ccc(S(=O)(=O)N2CCN(C(=O)c3ccccc3F)CC2)cc1`, the viability was 105% (inactive).

As to `CC1=CC(C)(C)Nc2ccc(OC(=O)CN3C(=O)C4CCCCC4C3=O)cc21` (stereo unspecified), the viability was 39.7% (active).

For the compound `CC(c1ccco1)N(C(=O)Nc1ccccc1)C1CCCCC1` (stereo unspecified), the viability is 97.3% (inactive).

Consider `Cc1cc(=O)oc2cc(NC(=O)C3CC(=O)N(Cc4ccccc4)C3)ccc12` (stereo unspecified), for which the viability was 103% (inactive).

Regarding `COc1ccccc1-n1nnnc1S(=O)(=O)Cc1ccc(Cl)cc1`, the viability is 25% (active).

Turning to `CC(OC(=O)CN1C(=O)C2CCCCC2C1=O)C(=O)Nc1ncc(Cl)cc1Cl` (stereo unspecified), the viability is 98.2% (inactive).

`Cc1ccccc1-n1c(C)cc(/C=C2\NC(=O)NC2=O)c1C`: the viability is 77.2% (inactive).

With `COc1ccc(C2CC(c3cccs3)=Nc3ccccc3S2)cc1OC` (stereo unspecified), the viability is 93.6% (inactive).

Regarding `O=C(CCN1C(=O)c2ccccc2C1=O)NCCN1CCOCC1`, the viability was 104% (inactive).

Regarding `c1ccc2c(c1)C(=NC1CCCCC1)NC2=NC1CCCCC1`, the viability is 40.6% (active).

Take `COc1ccc(CNCCCO)cc1OC`: the viability is 95.2% (inactive).

As to `Cc1ccccc1CSCCNC(=O)c1ccc(Cl)c(S(=O)(=O)N2CCOCC2)c1`, the viability was 97.8% (inactive).

Regarding `C/C(=N\NC(=O)c1nc(C)cc(C)n1)c1ccccc1`, the viability is 106% (inactive).

Turning to `COC(=O)C(NC(C)=O)(Nc1nc2c(s1)CCCC2)C(F)(F)F` (stereo unspecified), the viability was 103% (inactive).

Consider `CCOC(=O)CSc1nnc(CNC(=O)c2ccco2)n1-c1ccc(F)cc1`, for which the viability is 103% (inactive).

`COc1ccc(N2CCN(Cc3ccc(Br)s3)CC2)cc1`: the viability was 100% (inactive).

In the case of `COC(=O)c1ccccc1Sc1c(/C=N/OCc2ccc(Cl)cc2)c(C(F)(F)F)nn1C`, the viability is 92.7% (inactive).

With `O=C(NCc1ccccc1)C1CCCN(S(=O)(=O)c2cccs2)C1` (stereo unspecified), the viability is 94.6% (inactive).

As to `CCOc1ccc(N=C2NC(=O)S/C2=C\c2ccc(O)cc2)cc1`, the viability is 102% (inactive).

For the compound `CCOc1cc(NC(=O)c2ccco2)c(OCC)cc1NC(=O)COc1ccccc1`, the viability was 99.7% (inactive).

Regarding `COc1ccccc1Nc1nc(N)nc(CN(C)C2CCCCC2)n1`, the viability is 94.3% (inactive).

Turning to `O=C(NCCSCc1ccccc1)c1ccc(Cl)c(S(=O)(=O)N2CCOCC2)c1`, the viability was 92.8% (inactive).

By viability is commonly meant a read-out of living cells in per cent, often relative to untreated cells.

For the origin of these results see PubChem BioAssay AID719 (SRMLSC, 2007).
